pIC50: −log10 of the molar value. In brackets after ≈: the same amount, converted by molar mass.
Columns and labels:
[1] = Inhibition of Escherichia coli UPPS-mediated condensation of FPP with IPP by spectrophotometric analysis
Summary of the method: (§1)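 Continuous spectrophotometric assay of FPP + IPP condensation by purified recombinant UPPS (EcUPPS or SaUPPS): 350 μM IPP, 35 μM FPP, 400 μM MESG to follow PPi release, 20 mM Tris·HCl pH 7.5, 0.01% v/v Triton X-100, 1 mM MgCl2.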

[2] = Inhibition of Staphylococcus aureus UPPS-mediated condensation of FPP with IPP by spectrophotometric analysis; summary of the method: as §1
Bacillus subtilis [3] = test: Antibacterial activity against Bacillus subtilis subsp. subtilis ATCC 6051 after 12 to 16 hrs by broth dilution method; type: functional, organism-based
Summary of the method: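 Microbroth dilution: 16 h LB culture diluted 50-fold, grown to OD600 ∼0.4, diluted 500-fold into LB and plated. Compound serially diluted from 0.5 mM; incubation 12–16 h at 37 °C; growth read as absorbance at 570 nm. IC50 by nonlinear regression, averaged over two independent experiments.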

Escherichia coli [4] = test: Antibacterial activity against Escherichia coli ATCC 29425 after 3 hrs by MTT assay; type: functional, organism-based; settings: ATCC 29425, 3 h
Summary of the method: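 Overnight (16 h) culture diluted 50-fold into LB, grown to OD600 ∼0.4, then diluted 500-fold and plated. Compound 2-fold serial dilutions from 0.3 mM; 3 h at 37 °C to mid-exponential phase. Viability read by MTT (2–4 h, then detergent 2 h at 23 °C in dark), absorbance 570 nm. IC50 by nonlinear regression, mean of two independent experiments.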

Saccharomyces cerevisiae = test: Toxicity in Saccharomyces cerevisiae ATCC 208352 after 36 hrs by broth dilution method; type: organism-based; settings: ATCC 208352, 36 h
Summary of the method: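 Yeast growth inhibition run in YPD medium: inoculum prepared by 50-fold dilution, growth to OD600 ∼0.4, then 500-fold dilution. Compound serially diluted from 0.5 mM; plates held 36 h at 37 °C; absorbance at 570 nm. IC50 by nonlinear regression, mean of two independent experiments.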

Bacillus subtilis [5] = test: Antibacterial activity against Bacillus subtilis 168 after 16 hrs by microbroth dilution method; type: functional; settings: subsp. subtilis str. 168, 16 h
Summary of the method: (§2)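 Stationary-phase cultures grown in LB broth at 37 °C, adjusted to OD600 0.016 in LB, then added to 96-well plates. 2-fold dilutions from 0.25 to 64 μg mL–1, with kanamycin (1–32 μg mL–1) and DMSO as controls. Incubated covered at 37 °C for 16 h with shaking. MIC taken as the lowest concentration suppressing at least 99% of growth, judged by turbidity.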

Bacillus anthracis [6] = test: Antibacterial activity against Bacillus anthracis Sterne after 16 hrs by microbroth dilution method; type: functional
Staphylococcus aureus = test: Antibacterial activity against methicillin-resistant Staphylococcus aureus USA300 after 16 hrs by microbroth dilution method; type: functional; settings: USA300, 16 h
Summary of the method: (§3)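 Stationary-phase cultures grown in brain–heart infusion medium at 37 °C, adjusted to OD600 0.016 in BHI, then plated. 2-fold dilutions from 0.25 to 64 μg mL–1 with DMSO as vehicle control. Kanamycin (1–32 μg mL–1) was the control for L. monocytogenes and gentamycin (1–64 μg mL–1) for S. aureus and E. faecalis. Incubated covered at 37 °C for 16 h with shaking. MIC was the concentration giving at least 99% growth suppression by turbidity.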

Enterococcus faecalis [7] = test: Antibacterial activity against vancomycin-resistant Enterococcus faecalis U503 after 16 hrs by microbroth dilution method; type: functional; settings: U503, 16 h; summary of the method: as §3
Listeria monocytogenes = test: Antibacterial activity against Listeria monocytogenes 4b F2365 after 16 hrs by microbroth dilution method; type: functional; settings: 4b F2365, 16 h; summary of the method: as §3
Pseudomonas putida = test: Antibacterial activity against Pseudomonas putida after 16 hrs by microbroth dilution method; type: functional; summary of the method: as §2
Escherichia coli [8] = test: Antibacterial activity against Escherichia coli MC4100 after 16 hrs by microbroth dilution method; type: functional; settings: MC4100, 16 h; summary of the method: as §2
Enterococcus faecalis [9] = test: Antibacterial activity against vancomycin-resistant Enterococcus faecalis U503 after 16 hrs by microbroth dilution method in presence of vancomycin; type: functional; settings: U503, 16 h
Bacillus anthracis [10] = test: Antibacterial activity against Bacillus anthracis Sterne after 16 hrs by microbroth dilution method in presence of ampicillin; type: functional

Row | SMILES | pIC50 [1] | pIC50 [2] | pIC50 (Bacillus subtilis [3]) | pIC50 (Escherichia coli [4]) | pIC50 (Saccharomyces cerevisiae) | MIC (Bacillus subtilis [5]) [µg/mL] | MIC (Bacillus anthracis [6]) [µg/mL] | MIC (Staphylococcus aureus) [µg/mL] | MIC (Enterococcus faecalis [7]) [µg/mL] | MIC (Listeria monocytogenes) [µg/mL] | MIC (Pseudomonas putida) [µg/mL] | MIC (Escherichia coli [8]) [µg/mL] | MIC (Enterococcus faecalis [9]) [µg/mL] | MIC (Bacillus anthracis [10]) [µg/mL]
1 | CN(C)c1ccc(/C=C2\SC(=S)N(Cc3ccco3)C2=O)cc1 | < 4.00 | < 4.00 | < 3.70 | < 3.70 | < 3.70 | – | – | – | – | – | – | – | – | –
2 | O=C(O)CCN1C(=O)/C(=C/c2ccc(-c3ccc(Cl)cc3Cl)o2)SC1=S | 5.68 | 5.62 | 6.37 | < 3.70 | 3.74 | 0.125 (≈ 0.292 µM) | 0.25 (≈ 0.584 µM) | 4 (≈ 9.34 µM) | 4 (≈ 9.34 µM) | 0.125 (≈ 0.292 µM) | > 64 | > 64 | – | –
3 | CCN1C(=O)/C(=C/c2ccc(OCC(=O)O)cc2)SC1=S | < 4.00 | < 4.00 | < 3.70 | < 3.70 | < 3.70 | – | – | – | – | – | – | – | – | –
4 | COc1cccc(/C=C2\SC(=S)N(Cc3ccco3)C2=O)c1OC | < 4.00 | < 4.00 | < 3.70 | < 3.70 | < 3.70 | – | – | – | – | – | – | – | – | –
5 | CC(=O)c1ccc(-c2ccc(/C=C3\SC(=S)N(c4ccccc4)C3=O)o2)cc1 | 4.07 | 4.49 | < 3.70 | < 3.70 | < 3.70 | – | – | – | – | – | – | – | – | –
6 | O=C(O)CCCCCN1C(=O)/C(=C/c2ccc(-c3cc(Cl)ccc3Cl)o2)SC1=S | < 4.00 | 5.42 | 5.25 | < 3.70 | < 3.70 | – | – | – | – | – | – | – | – | –
7 | Cc1cc(Cl)ccc1-c1ccc(/C=C2\SC(=S)N(CC(=O)O)C2=O)o1 | 3.59 | – | 5.54 | < 3.70 | < 3.70 | – | 1 (≈ 2.54 µM) | 8 (≈ 20.3 µM) | 1 (≈ 2.54 µM) | 4 (≈ 10.2 µM) | > 64 | > 64 | 1.78 | 1.24
8 | CCN1C(=O)/C(=C/c2ccc(OC)cc2)SC1=S | < 4.00 | < 4.00 | < 3.70 | < 3.70 | < 3.70 | – | – | – | – | – | – | – | – | –
9 | O=C(O)c1ccc(N2C(=O)/C(=C/c3ccc(Br)cc3)SC2=S)cc1 | < 3.70 | 3.77 | < 3.70 | < 3.70 | < 3.70 | – | – | – | – | – | – | – | – | –
10 | O=C1/C(=C/c2ccc(Cl)cc2Cl)SC(=S)N1Cc1ccco1 | < 4.00 | < 4.00 | < 3.70 | < 3.70 | < 3.70 | – | – | – | – | – | – | – | – | –
11 | O=C1/C(=C\c2cccc(O)c2O)SC(=S)N1Cc1ccco1 | < 4.00 | 5.28 | < 3.70 | < 3.70 | < 3.70 | – | – | – | – | – | – | – | – | –
12 | CCOc1cc(/C=C2\SC(=S)N(c3cccc(F)c3)C2=O)ccc1OC(=O)c1cccs1 | < 3.70 | < 3.70 | < 3.70 | < 3.70 | < 3.70 | – | – | – | – | – | – | – | – | –
13 | CCOc1cc(/C=C2\SC(=S)N(c3ccc(F)cc3)C2=O)ccc1O | 4.39 | 3.82 | < 3.70 | < 3.70 | < 3.70 | – | – | – | – | – | – | – | – | –
14 | Cc1ccc(-c2ccc(/C=C3\SC(=S)N(CCCC(=O)O)C3=O)o2)c([N+](=O)[O-])c1 | < 4.00 | 5.24 | 5.49 | < 3.70 | < 3.70 | – | – | – | – | – | – | – | – | –
15 | CN1C(=O)/C(=C/c2ccc(-c3cc(Cl)ccc3Cl)o2)SC1=S | < 3.70 | < 3.70 | < 3.70 | < 3.70 | < 3.70 | – | – | – | – | – | – | – | – | –
16 | CC1=CC(=O)/C(=C\N2C(=O)/C(=C/c3cccc(O)c3)SC2=S)C(=O)O1 | < 4.00 | < 4.00 | < 3.70 | < 3.70 | < 3.70 | – | – | – | – | – | – | – | – | –
17 | CCOc1cccc(/C=C2\SC(=S)N(Cc3ccco3)C2=O)c1O | < 4.00 | < 4.00 | < 3.70 | < 3.70 | < 3.70 | – | – | – | – | – | – | – | – | –

Source: ChEMBL document CHEMBL3286348, “Undecaprenyl diphosphate synthase inhibitors: antibacterial drug leads” (J Med Chem, 2014)
